pIC50: −log10 of the molar value.

These results are taken from ChEMBL document CHEMBL1146555, “Bioactive novel polyphenols from the fruit of Manilkara zapota (Sapodilla)” (J Nat Prod, 2003).

Experiment [1] concerns Radical scavenging activity. Nature of the experiment: Antioxidant activity assessed as DPPH radical scavenging activity after 30 mins. In kind it is functional. In outline:
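Test samples in DMSO mixed with 300 µM ethanolic DPPH, incubated 37 °C for 30 min, absorbance read at 515 nm. Final test concentrations typically 1-50 µg/mL. Percent inhibition relative to DMSO-treated control; IC50 = concentration scavenging 50% of DPPH radicals.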
On the technique in general: The DPPH test is a chemical assay of radical scavenging.

The next experiment relates to HCT-116. The experiment is described as follows: Cytotoxicity against human HCT116 cells after 72 hrs by MTT assay. The experiment is classed as functional, cell-based. The settings on record: HCT-116, 72 h. In outline:
(§1)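 Human colon cancer cells kept in DMEM with 10% FBS, 5% CO2, 37 °C, no antibiotics. About 3.0 × 10^4 cells per well, grown to 40% confluence, then exposed to compounds in DMSO for 72 h. MTT (5 mg/mL stock) added 4 h, formazan solubilized, absorbance at 570 nm. Octuplicate wells, mean and SD; IC50 by linear regression.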
In general terms: Formazan colour is commonly taken as a measure of viable cells.

The next experiment relates to SW480. Nature of the experiment: Cytotoxicity against human SW480 cells after 72 hrs by MTT assay. In kind it is functional, cell-based. The settings on record: SW480, 72 h. Put shortly:
as §1

For the molecule `O=C(/C=C/c1ccc(O)c(O)c1)O[C@@H]1C[C@](O)(C(=O)O)C[C@@H](O)[C@H]1OC(=O)c1cc(O)c(O)c(O)c1`, the negative logarithm of the IC50 (pIC50) in experiment [1] was 4.63; in the experiment on HCT-116, 3.81; in the experiment with SW480, 3.87.
For `COC(=O)[C@]1(O)C[C@@H](O)[C@@H](OC(=O)c2cc(O)c(O)c(O)c2)[C@H](OC(=O)/C=C/c2ccc(O)c(O)c2)C1`, in that order: 4.89, 3.72 and 3.80.
For `O=C(/C=C/c1ccc(O)c(O)c1)O[C@@H]1C[C@](O)(C(=O)O)C[C@@H](O)[C@H]1O` [CHLOROGENIC ACID], in that order: 4.40, 3.44 and 3.45.
In the case of `O=C(O[C@@H]1Cc2c(O)cc(O)cc2O[C@@H]1c1cc(O)c(O)c(O)c1)c1cc(O)c(O)c(O)c1` [EPIGALOCATECHIN GALLATE], the pIC50 in the experiment with HCT-116 was 3.79; in the experiment with SW480 it was 3.71.

In general, pIC50 refers to the negative decadic logarithm of the IC50, by convention in mol/L.
